In general, inhibition refers to the drop in the measured response relative to a control, in per cent. Broadly, the IC50 is the concentration needed to halve the response being measured.

The source of these data is ChEMBL document CHEMBL2331332 (J Med Chem, 2013).

Experiment [1] has as its target T1, Polyunsaturated fatty acid 5-lipoxygenase (Homo sapiens) (UniProt P09917).
T1 sequence (whole entry): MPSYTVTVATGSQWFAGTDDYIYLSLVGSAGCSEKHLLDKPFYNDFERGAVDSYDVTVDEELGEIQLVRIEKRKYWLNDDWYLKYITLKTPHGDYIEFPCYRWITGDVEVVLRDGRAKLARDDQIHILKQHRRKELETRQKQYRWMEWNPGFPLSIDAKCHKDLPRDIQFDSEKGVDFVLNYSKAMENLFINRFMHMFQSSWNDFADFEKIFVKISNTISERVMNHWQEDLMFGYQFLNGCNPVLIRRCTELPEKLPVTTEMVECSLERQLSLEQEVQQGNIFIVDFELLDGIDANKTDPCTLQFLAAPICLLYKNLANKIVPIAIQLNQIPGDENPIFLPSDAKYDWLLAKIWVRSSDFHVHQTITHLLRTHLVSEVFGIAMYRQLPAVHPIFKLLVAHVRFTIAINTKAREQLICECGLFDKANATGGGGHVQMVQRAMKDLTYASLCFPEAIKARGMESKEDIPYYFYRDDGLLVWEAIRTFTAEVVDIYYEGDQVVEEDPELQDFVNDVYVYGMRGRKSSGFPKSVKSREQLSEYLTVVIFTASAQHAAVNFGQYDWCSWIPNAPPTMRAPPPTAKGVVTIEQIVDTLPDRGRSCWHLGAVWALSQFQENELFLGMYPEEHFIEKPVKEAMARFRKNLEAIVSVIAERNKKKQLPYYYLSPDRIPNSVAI
As to the kind of experiment: Inhibition of 5-LOX-mediated LTB4 formation in human whole blood at 10 uM incubated for 20 mins prior to substrate addition measured after 0.5 hrs by EIA in presence of calcium ionophore A23187. In a few lines: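 Human whole blood was stimulated with calcium ionophore A23187 (final 20 μg/mL) for 0.5 h at 37 °C to induce LTB4 formation. Compounds were tested at 10 μM.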

Experiment [2] has as its target T2, Prostaglandin E synthase (Homo sapiens, UniProt O14684).
T2 sequence (O14684 whole entry): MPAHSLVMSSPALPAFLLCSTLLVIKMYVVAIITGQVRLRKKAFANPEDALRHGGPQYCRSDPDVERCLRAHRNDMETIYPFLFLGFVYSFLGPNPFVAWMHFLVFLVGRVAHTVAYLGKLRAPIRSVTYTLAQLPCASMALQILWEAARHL
Briefly: Inhibition of PGES-1 in human whole blood assessed as LPS-induced PGE2 formation incubated for 15 mins prior to LPS addition measured after 24 hrs by EIA. Summed up: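 Fresh heparinized blood came from healthy volunteers free of NSAIDs for at least 14 days. It was preincubated 15 min at 37 °C with compound or DMSO vehicle. LPS (final 100 μg/mL) was then added for 24 h at 37 °C. Plasma was obtained by centrifugation at 4 °C, and PGE2 was read by EIA.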

Experiment [3] has as its target T2, Prostaglandin E synthase. As to the kind of experiment: Inhibition of full-length microsomal PGES-1 (unknown origin) expressed in Escherichia coli Rosetta(DE3) using PGH2 as substrate assessed as inhibition of PGH2 conversion to PGE2 incubated 15 mins prior to substrate addition measured after 1 min by EIA. In a few lines:
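Reactions used 2.5 mM cofactor and 17 μM PGH2 for 1 min at 4 °C, then were stopped, and PGE2 was quantified by EIA. IC50 came from dose-response curves. Mean ± SEM, n = 3.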

The target in experiment [4] is T1, Polyunsaturated fatty acid 5-lipoxygenase (Homo sapiens). Briefly: Inhibition of 5-LOX (unknown origin) at 10 uM by human whole blood LTB4 assay.
For experiment [5], the system named is Prostaglandin G/H synthase 2 (COX-2). Briefly: Inhibition of COX-2 (unknown origin)-mediated TMPD oxidation using PGG2 as substrate at 100 uM incubated 15 mins prior to substrate addition measured after 36 secs by spectrophotometric analysis. The conditions noted are these: Homo sapiens.
Experiment [6] concerns Prostaglandin G/H synthase 1 (COX-1). As to the kind of experiment: Inhibition of COX-1 (unknown origin)-mediated TMPD oxidation using PGG2 as substrate at 100 uM incubated 15 mins prior to substrate addition measured after 36 secs by spectrophotometric analysis. The conditions noted are these: Homo sapiens.
Experiment [7] has as its target T3, Prostaglandin E synthase (Homo sapiens) (UniProt O14684).
T3 sequence (whole entry): T2 sequence (O14684 whole entry)
As to the kind of experiment: Competitive inhibition of full-length microsomal PGES-1 (unknown origin) expressed in Escherichia coli Rosetta(DE3) using PGH2 as substrate incubated for 5 mins prior to substrate addition relative to control in presence of increased substrate concentration.

The target in experiment [8] is T3, Prostaglandin E synthase (Homo sapiens). Briefly: Competitive inhibition of full-length microsomal PGES-1 (unknown origin) expressed in Escherichia coli Rosetta(DE3) using PGH2 as substrate incubated for 5 mins prior to substrate addition relative to control.
Experiment [9] has the same target. As to the kind of experiment: Competitive inhibition of full-length microsomal PGES-1 (unknown origin) expressed in Escherichia coli Rosetta(DE3) using PGH2 as substrate preincubated for 15 mins relative to control in presence of higher glutathione disulfide concentration. Summed up: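 This GSSG control repeated the cofactor competition setup, with added GSH replaced by GSSG at the same final mass-volume percentage. 2.5 mM GSH was always present, and PGH2 was 17 μM. Preincubation was 15 min at 4 °C. Zero inhibition was set from the GSH activity curve, and PGE2 was read by EIA. Mean ± SEM, n = 3.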

The target is the same in experiment [10]. As to the kind of experiment: Competitive inhibition of full-length microsomal PGES-1 (unknown origin) expressed in Escherichia coli Rosetta(DE3) using PGH2 as substrate preincubated for 15 mins relative to control in presence of 25 mM of cofactor GSH.
The target is the same in experiment [11]. Briefly: Competitive inhibition of full-length microsomal PGES-1 (unknown origin) expressed in Escherichia coli Rosetta(DE3) using PGH2 as substrate preincubated for 15 mins relative to control in presence of 2.5 mM of cofactor GSH.
For experiment [12] the target is unchanged. As to the kind of experiment: Inhibition of full-length microsomal PGES-1 (unknown origin) expressed in Escherichia coli Rosetta(DE3) using PGH2 as substrate assessed as PGH2 conversion to PGE2 at 10 uM incubated 15 mins prior to substrate addition measured after 1 min by EIA.
For experiment [13] the target is unchanged. Briefly: Inhibition of microsomal PGES-1 (unknown origin) expressed in Escherichia coli using PGH2 as substrate assessed as inhibition of PGE2 formation at 10 uM by reversed phase HPLC analysis.

Calls of active or inactive are those of the source. The calls are words filed in the database; no cut-off is given here.

As for `Clc1ccc(/C=C/c2cc(-c3ccc(-c4ccccc4)cc3)nc3ccc4ccccc4c23)cc1`, the inhibition in experiment [1] was < 1%; in experiment [4] it was 10%; in experiment [5] it was 1.8%; in [6], < 1%. The IC50 was 8500 nM in experiment [2] and 6.5 nM in [3].
Take `COc1cc(NC(=O)c2nn3c(C(F)(F)F)cc(-c4ccc(Br)cc4)nc3c2Cl)cc([N+](=O)[O-])c1`: the inhibition in [1] was < 1%; in experiment [4], 39%; in experiment [5], -2.2%; in experiment [6], < 1%. In addition, the concentration for half-maximal inhibition (IC50) stood at 8500 nM in experiment [2] and 9.7 nM in experiment [3].
With `COc1cc(-c2cc(C(=O)O)c3c(ccc4ccccc43)n2)ccc1OCCCC#N`, the inhibition is < 1% in experiment [1], < 1% in experiment [4], 1% in experiment [5] and 4.1% in [6]. The IC50 worked out at 4400 nM in experiment [2] and 1.1 nM in [3].
Turning to `CC1=NN(c2ccc([N+](=O)[O-])cc2)C(=O)/C1=N\Nc1ccccc1C(=O)O`, the inhibition in experiment [1] is < 1%; in experiment [4], 10%; in experiment [5], 2.5%; in experiment [6], 1%. Moreover, the IC50 in [2] is 17000 nM; in [3] it was 10 nM.
On to `O=C(O)CN1C(=O)/C(=C2/C(=O)N(CC(=O)O)c3ccccc32)SC1=S`, for which the inhibition in experiment [7] is 0%; in experiment [8], > 60%; in [1], < 1%; in experiment [4], < 1%; in experiment [5] it was 14.7%; in [6] it was < 1%. Besides, the results for the inhibition in experiment [10] and in [11] were < 15% and 80%, respectively. The inhibition result in experiment [9] is “Active”. For the same molecule, the IC50 in experiment [2] was determined as 3800 nM; in experiment [3], 1.8 nM.
Consider `CCOc1cc(/C=C2/C(=O)N(c3ccc(Cl)cc3)N=C2C)ccc1OCC(=O)O`, for which, in experiment [12], the inhibition was found to be 10%.
Take `Cc1ccc([N+](=O)[O-])cc1NC(=O)CSc1nnc(CNc2c(C)cccc2C)n1C`: the inhibition was < 1% in [1], 8% in experiment [4], < 1% in experiment [5] and < 1% in experiment [6]. Further, the IC50 is 700 nM in experiment [2] and 9.3 nM in experiment [3].
For the molecule `Cc1ccc2oc(-c3cccc(NC(=O)c4ccccc4[N+](=O)[O-])c3)nc2c1`, the inhibition in experiment [13] turned out to be 50%.
In the case of `CC(c1ccccc1)N1C(=O)c2ccc(C(=O)Nc3cc(Cl)ccc3C(=O)O)cc2C1=O` (stereo not drawn), the inhibition in experiment [1] and in experiment [4] was < 1% each time. The IC50 turned out to be 1400 nM in experiment [2] and 2 nM in [3].
On to `COc1ccc(-c2nnc(SCC(=O)c3ccc4c(c3)Cc3ccccc3-4)nc2-c2ccc(OC)cc2)cc1`, for which the inhibition in [7] is 0%; in experiment [8] it was > 60%; in experiment [1] it was < 1%; in experiment [4] it was 20%; in experiment [5], < 1%; in experiment [6], 2.1%. The inhibition in [10] was < 15%; in experiment [11], 80%. Besides, the inhibition entry in experiment [9] was “Active”. Further, the values for the concentration for half-maximal inhibition (IC50) in experiment [2] and in experiment [3] were 300 nM and 4 nM, respectively.
`CCOC(=O)C1=C(C)N=c2s/c(=C\c3ccc(-c4ccc(Cl)c(C(=O)O)c4)o3)c(=O)n2C1c1ccccc1Cl` (stereo not drawn): the inhibition is 0% in experiment [7]; > 60% in experiment [8]; < 1% in experiment [1]; < 1% in [4]; 12.9% in experiment [5]; < 1% in experiment [6]. Besides, the inhibition is < 15% in [10] and 80% in [11]. Further, the inhibition result in experiment [9] was “Active”. The IC50 came to 6500 nM in experiment [2] and 2 nM in [3].
On to `Cc1cc(C)c2oc(-c3ccc(C)c(NC(=O)c4cccc([N+](=O)[O-])c4)c3)nc2c1`, for which the inhibition in experiment [1] was < 1%; in [4], 30%. In addition, the values for the half-maximal inhibitory concentration (IC50) in experiment [2] and in experiment [3] were 6200 nM and 4.6 nM, respectively.
